Results as given in ChEMBL document CHEMBL2176963, “Design, synthesis, and biological evaluation of 3-(1H-1,2,3-triazol-1-yl)benzamide derivatives as Potent Pan Bcr-Abl inhibitors including the threonine(315)→isoleucine(315) mutant” (J Med Chem, 2012).
Activity calls are given as the source filed them. The calls are words filed in the database; no cut-off is given here.

Key:
[1] = Cell cycle arrest in mouse BA/F3 cells expressing Bcr-Abl T315I mutant assessed as accumulation at G0/G1 phase using propidium iodide staining by FACS analysis; type: functional, cell-based; conditions: BaF3
K562 [2] = assay: Cell cycle arrest in human K562 cells expressing wild type Bcr-Abl assessed as accumulation at G0/G1 phase using propidium iodide staining by FACS analysis; type: functional, cell-based
BaF3 [3] = assay: Induction of apoptosis in mouse BA/F3 cells expressing Bcr-Abl T315I mutant using annexin-V-FITC and 7-AAD staining by flow cytometer; type: functional, cell-based
K562 [4] = assay: Induction of apoptosis in human K562 cells expressing wild type Bcr-Abl using annexin-V-FITC and 7-AAD staining by flow cytometer; type: functional, cell-based
[5] = Antiproliferative activity against mouse BA/F3 cells after 72 hrs by CCK-8 assay; conditions: BaF3, 72 h
[6] = Antiproliferative activity against mouse BA/F3 cells expressing Bcr-Abl G250E mutant after 72 hrs by CCK-8 assay; conditions: BaF3, 72 h
[7] = Antiproliferative activity against mouse BA/F3 cells expressing Bcr-Abl Y253F mutant after 72 hrs by CCK-8 assay; conditions: BaF3, 72 h
[8] = Antiproliferative activity against mouse BA/F3 cells expressing Bcr-Abl H396R mutant after 72 hrs by CCK-8 assay; conditions: BaF3, 72 h
[9] = Antiproliferative activity against mouse BA/F3 cells expressing Bcr-Abl F359V mutant after 72 hrs by CCK-8 assay; conditions: BaF3, 72 h
[10] = Antiproliferative activity against mouse BA/F3 cells expressing Bcr-Abl E255V mutant after 72 hrs by CCK-8 assay; conditions: BaF3, 72 h
[11] = Antiproliferative activity against mouse BA/F3 cells expressing Bcr-Abl E255K mutant after 72 hrs by CCK-8 assay; conditions: BaF3, 72 h
[12] = Antiproliferative activity against mouse BA/F3 cells expressing Bcr-Abl H396P mutant after 72 hrs by CCK-8 assay; conditions: BaF3, 72 h
[13] = Antiproliferative activity against mouse BA/F3 cells expressing Bcr-Abl M244V mutant after 72 hrs by CCK-8 assay; conditions: BaF3, 72 h
[14] = Antiproliferative activity against mouse BA/F3 cells expressing Bcr-Abl E355G mutant after 72 hrs by CCK-8 assay; conditions: BaF3, 72 h
[15] = Antiproliferative activity against mouse BA/F3 cells expressing Bcr-Abl Y253H mutant after 72 hrs by CCK-8 assay; conditions: BaF3, 72 h
[16] = Antiproliferative activity against mouse BA/F3 cells expressing Bcr-Abl Q252H mutant after 72 hrs by CCK-8 assay; conditions: BaF3, 72 h
[17] = Antiproliferative activity against mouse BA/F3 cells expressing Bcr-Abl F486S mutant after 72 hrs by CCK-8 assay; conditions: BaF3, 72 h
[18] = Antiproliferative activity against mouse BA/F3 cells expressing Bcr-Abl M351T mutant after 72 hrs by CCK-8 assay; conditions: BaF3, 72 h
BaF3 [19] = assay: Effect on STAT5 protein level in mouse BA/F3 cells expressing Bcr-Abl T315I mutant by Western blot analysis; type: functional, cell-based
In short: (§1)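 K562 or Ba/F3 Bcr-Abl T315I cells were treated with graded concentrations, lysed in 1× SDS sample buffer, sonicated and boiled. Lysates were run on 8−12% SDS-PAGE and transferred to PVDF. Membranes were blocked in TBS with 0.1% Tween-20 and 5% nonfat milk, then probed with primary antibody and HRP-conjugated secondary. Blots shown represent three independent experiments.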

BaF3 [20] = assay: Effect on CrkL protein level in mouse BA/F3 cells expressing Bcr-Abl T315I mutant by Western blot analysis; type: functional, cell-based; in short: as §1
BaF3 [21] = assay: Effect on Bcr-Abl T315I mutant protein level in mouse BA/F3 cells by Western blot analysis; type: functional, cell-based; in short: as §1
[22] = tested on: Tyrosine-protein kinase ABL1 (Mus musculus), P00520 [T315I]; assay: Inhibition of Bcr-Abl T315I mutant-mediated STAT5 phosphorylation in mouse BA/F3 cells by Western blot analysis; type: cell-based; conditions: BaF3; in short: as §1
[23] = tested on: Tyrosine-protein kinase ABL1 (Mus musculus), P00520 [T315I]; assay: Inhibition of Bcr-Abl T315I mutant-mediated CrkL phosphorylation in mouse BA/F3 cells by Western blot analysis; type: cell-based; conditions: BaF3; in short: as §1
K562 [24] = assay: Effect on STAT5 protein level in human K562 cells expressing wild type Bcr-Abl by Western blot analysis; type: functional, cell-based; in short: as §1
K562 [25] = assay: Effect on CrkL protein level in human K562 cells expressing wild type Bcr-Abl by Western blot analysis; type: functional, cell-based; in short: as §1
K562 [26] = assay: Effect on wild type Bcr-Abl protein level in human K562 cells by Western blot analysis; type: functional, cell-based; in short: as §1
[27] = tested on: Tyrosine-protein kinase ABL1 (Mus musculus), P00520 [T315I]; assay: Inhibition of Bcr-Abl T315I mutant phosphorylation in mouse BA/F3 cells by Western blot analysis; type: cell-based; conditions: BaF3; in short: as §1
[28] = Antiproliferative activity against mouse BA/F3 cells expressing wild type Bcr-Abl after 72 hrs by CCK-8 assay; conditions: BaF3, 72 h
K562 [29] = assay: Antiproliferative activity against human K562 cells expressing wild type Bcr-Abl after 72 hrs by CCK-8 assay; conditions: K562, 72 h
K562 [30] = assay: Antiproliferative activity against imatinib-resistant human K562 cells expressing Bcr-Abl Q252H mutant after 72 hrs by CCK-8 assay; conditions: K562, 72 h
[31] = Antiproliferative activity against human KU812 cells expressing wild type Bcr-Abl after 72 hrs by CCK-8 assay; conditions: KU812, 72 h
cells = conditions: Mus musculus, BaF3, 72 h

Chain of Tyrosine-protein kinase ABL1 (Mus musculus), P00520 [T315I] (P00520 whole entry T315I): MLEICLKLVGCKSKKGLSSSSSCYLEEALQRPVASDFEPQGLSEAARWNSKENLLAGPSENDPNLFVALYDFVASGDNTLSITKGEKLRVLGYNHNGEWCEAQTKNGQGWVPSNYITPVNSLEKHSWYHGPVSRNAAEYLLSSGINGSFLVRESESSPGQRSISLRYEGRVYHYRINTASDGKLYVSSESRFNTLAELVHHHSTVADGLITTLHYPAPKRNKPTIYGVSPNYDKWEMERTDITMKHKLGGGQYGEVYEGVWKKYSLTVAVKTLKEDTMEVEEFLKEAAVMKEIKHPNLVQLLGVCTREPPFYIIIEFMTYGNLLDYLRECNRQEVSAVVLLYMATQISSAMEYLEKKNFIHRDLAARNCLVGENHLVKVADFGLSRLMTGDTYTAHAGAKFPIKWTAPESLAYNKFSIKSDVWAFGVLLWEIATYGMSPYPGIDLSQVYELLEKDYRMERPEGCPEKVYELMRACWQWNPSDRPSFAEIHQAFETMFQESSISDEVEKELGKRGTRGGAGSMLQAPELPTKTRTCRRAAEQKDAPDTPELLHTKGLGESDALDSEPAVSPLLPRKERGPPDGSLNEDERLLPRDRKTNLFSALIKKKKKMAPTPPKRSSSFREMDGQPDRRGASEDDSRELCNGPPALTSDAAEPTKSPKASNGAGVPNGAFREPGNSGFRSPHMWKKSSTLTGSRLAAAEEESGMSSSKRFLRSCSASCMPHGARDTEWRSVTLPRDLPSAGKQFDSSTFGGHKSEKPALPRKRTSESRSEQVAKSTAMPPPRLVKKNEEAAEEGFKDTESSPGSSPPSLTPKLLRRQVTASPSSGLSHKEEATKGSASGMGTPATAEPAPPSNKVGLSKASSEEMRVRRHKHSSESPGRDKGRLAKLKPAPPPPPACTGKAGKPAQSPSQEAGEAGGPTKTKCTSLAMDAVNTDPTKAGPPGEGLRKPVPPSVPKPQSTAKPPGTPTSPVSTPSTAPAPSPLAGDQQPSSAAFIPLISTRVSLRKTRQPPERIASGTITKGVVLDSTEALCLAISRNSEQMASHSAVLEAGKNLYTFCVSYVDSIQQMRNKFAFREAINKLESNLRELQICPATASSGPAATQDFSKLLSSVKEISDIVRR

Row | Structure (SMILES) | IC50 [5] | IC50 [6] | IC50 [7] | IC50 [8] | IC50 [9] | IC50 [10] | IC50 [11] | IC50 [12] | IC50 [13] | IC50 [14] | IC50 [15] | IC50 [16] | IC50 [17] | IC50 [18] | IC50 [28] | IC50 (cells) | other results
1 | CN1CCN(Cc2ccc(NC(=O)c3ccc(Cl)c(-n4cc(-c5cnc6[nH]ncc6c5)nn4)c3)cc2C(F)(F)F)CC1 | 372 nM | 1.97 nM | 0.52 nM | 5.4 nM | 2.31 nM | 3.41 nM | 2.75 nM | 0.3 nM | 0.61 nM | 0.3 nM | 2.97 nM | 7.55 nM | 4.17 nM | 0.45 nM | 2.49 nM | 11.9 nM | Activity [1]: Active; Activity (K562 [2]): Active; Activity (BaF3 [3]): Active; Activity (K562 [4]): Active; Activity (BaF3 [19]): inactive; Activity (BaF3 [20]): inactive; Activity (BaF3 [21]): inactive; inhibition [22]: Active; inhibition [23]: Active; Activity (K562 [24]): inactive; Activity (K562 [25]): inactive; Activity (K562 [26]): inactive; inhibition [27]: Dose-dependent effect; IC50 (K562 [29]): 0.43 nM; IC50 (K562 [30]): 3.91 nM; IC50 [31]: 0.08 nM
2 | Cc1nc(Nc2ncc(C(=O)Nc3c(C)cccc3Cl)s2)cc(N2CCN(CCO)CC2)n1 [DASATINIB] | 6590 nM | 0.51 nM | 0.58 nM | 1.72 nM | 1.94 nM | 1.91 nM | 5.72 nM | 0.31 nM | 0.12 nM | 0.58 nM | 1.29 nM | 6.55 nM | 1.71 nM | 0.83 nM | 4.5 nM | 1710 nM | –
